Test system: HEK-293T
Test: Multiplex assay against HEK293T;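 for Population Tubulin-Different-Phenotype (%): share of the cells with healthy nuclei that show this phenotype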
Assay type: toxicity, cell-based
Details: human
In short: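 Values for tubulin, mitochondrial-mass and membrane-permeability phenotypes are per cents of cells with healthy nuclei. These cells were identified by CellPathfinder machine-learning gating of live cells that had been stained at seeding with Hoechst33342, BioTracker Green Microtubule Cytoskeleton Dye, MitoTracker Red and Annexin V Alexa Fluor 680 and imaged on a CQ1 microscope at 37°C and 5% CO2 after compound addition. The gating first set Hoechst high-intensity objects apart from normal cells, then split normal cells into healthy, pyknosed or fragmented nuclei, and pyknosed cells into mitotic or apoptotic.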

[1] = 12 h, 1 µM, compound concentration 1 uM, replicate 1
[2] = 12 h, 1 µM, compound concentration 1 uM, replicate 2
[3] = 12 h, 10 µM, compound concentration 10 uM, replicate 1
[4] = 12 h, 10 µM, compound concentration 10 uM, replicate 2
[5] = 24 h, 1 µM, compound concentration 1 uM, replicate 1
[6] = 24 h, 1 µM, compound concentration 1 uM, replicate 2
[7] = 24 h, 10 µM, compound concentration 10 uM, replicate 1
[8] = 24 h, 10 µM, compound concentration 10 uM, replicate 2
[9] = 48 h, 1 µM, compound concentration 1 uM, replicate 1
[10] = 48 h, 1 µM, compound concentration 1 uM, replicate 2
[11] = 48 h, 10 µM, compound concentration 10 uM, replicate 1
[12] = 48 h, 10 µM, compound concentration 10 uM, replicate 2

CCCc1cc(C)[nH]c(=O)c1CNC(=O)c1cc(-c2ccc(N3CCN(C(C)C)CC3)nc2)cc2c1cnn2C(C)C
Population Apoptotic (%) [1]: 63%
Population Fragmented Nuclei (%) [1]: 13%
Population Healthy Nuclei (%) [1]: 25%
Population Hoechst High Intensity Objects (%) [1]: 13%
Population Membrane Permeable-Phenotype (%) [1]: 9%
Population Mitochondria Different-Phenotype (%) [1]: 97%
Population Mitotic Cells (%) [1]: 36%
Population Normal (%) [1]: 86%
Population Pyknosed Nuclei (%) [1]: 60%
Population Tubulin-Different-Phenotype (%) [1]: 86%
Total Cell Count [1]: 193
Population Apoptotic (%) [2]: 51%
Population Fragmented Nuclei (%) [2]: 4%
Population Healthy Nuclei (%) [2]: 27%
Population Hoechst High Intensity Objects (%) [2]: 3%
Population Membrane Permeable-Phenotype (%) [2]: 3%
Population Mitochondria Different-Phenotype (%) [2]: 87%
Population Mitotic Cells (%) [2]: 48%
Population Normal (%) [2]: 96%
Population Pyknosed Nuclei (%) [2]: 67%
Population Tubulin-Different-Phenotype (%) [2]: 94%
Total Cell Count [2]: 200
Population Apoptotic (%) [3]: 94%
Population Fragmented Nuclei (%) [3]: 9%
Population Healthy Nuclei (%) [3]: 20%
Population Hoechst High Intensity Objects (%) [3]: 20%
Population Membrane Permeable-Phenotype (%) [3]: 2%
Population Mitochondria Different-Phenotype (%) [3]: 97%
Population Mitotic Cells (%) [3]: 5%
Population Normal (%) [3]: 79%
Population Pyknosed Nuclei (%) [3]: 69%
Population Tubulin-Different-Phenotype (%) [3]: 89%
Total Cell Count [3]: 231
Population Apoptotic (%) [4]: 96%
Population Fragmented Nuclei (%) [4]: 5%
Population Healthy Nuclei (%) [4]: 12%
Population Hoechst High Intensity Objects (%) [4]: 8%
Population Membrane Permeable-Phenotype (%) [4]: 11%
Population Mitochondria Different-Phenotype (%) [4]: 94%
Population Mitotic Cells (%) [4]: 3%
Population Normal (%) [4]: 91%
Population Pyknosed Nuclei (%) [4]: 82%
Population Tubulin-Different-Phenotype (%) [4]: 100%
Total Cell Count [4]: 151
Population Apoptotic (%) [5]: 79%
Population Fragmented Nuclei (%) [5]: 11%
Population Healthy Nuclei (%) [5]: 26%
Population Hoechst High Intensity Objects (%) [5]: 17%
Population Membrane Permeable-Phenotype (%) [5]: 4%
Population Mitochondria Different-Phenotype (%) [5]: 97%
Population Mitotic Cells (%) [5]: 20%
Population Normal (%) [5]: 82%
Population Pyknosed Nuclei (%) [5]: 62%
Population Tubulin-Different-Phenotype (%) [5]: 97%
Total Cell Count [5]: 190
Population Apoptotic (%) [6]: 57%
Population Fragmented Nuclei (%) [6]: 2%
Population Healthy Nuclei (%) [6]: 52%
Population Hoechst High Intensity Objects (%) [6]: 3%
Population Membrane Permeable-Phenotype (%) [6]: 6%
Population Mitochondria Different-Phenotype (%) [6]: 94%
Population Mitotic Cells (%) [6]: 42%
Population Normal (%) [6]: 96%
Population Pyknosed Nuclei (%) [6]: 45%
Population Tubulin-Different-Phenotype (%) [6]: 94%
Total Cell Count [6]: 239
Population Apoptotic (%) [7]: 91%
Population Fragmented Nuclei (%) [7]: 15%
Population Healthy Nuclei (%) [7]: 16%
Population Hoechst High Intensity Objects (%) [7]: 19%
Population Mitochondria Different-Phenotype (%) [7]: 96%
Population Mitotic Cells (%) [7]: 8%
Population Normal (%) [7]: 80%
Population Pyknosed Nuclei (%) [7]: 68%
Population Tubulin-Different-Phenotype (%) [7]: 77%
Total Cell Count [7]: 236
Population Apoptotic (%) [8]: 98%
Population Fragmented Nuclei (%) [8]: 4%
Population Healthy Nuclei (%) [8]: 20%
Population Hoechst High Intensity Objects (%) [8]: 14%
Population Membrane Permeable-Phenotype (%) [8]: 3%
Population Mitochondria Different-Phenotype (%) [8]: 100%
Population Mitotic Cells (%) [8]: 1%
Population Normal (%) [8]: 85%
Population Pyknosed Nuclei (%) [8]: 74%
Population Tubulin-Different-Phenotype (%) [8]: 81%
Total Cell Count [8]: 151
Population Apoptotic (%) [9]: 75%
Population Fragmented Nuclei (%) [9]: 19%
Population Healthy Nuclei (%) [9]: 46%
Population Hoechst High Intensity Objects (%) [9]: 9%
Population Membrane Permeable-Phenotype (%) [9]: 0%
Population Mitochondria Different-Phenotype (%) [9]: 96%
Population Mitotic Cells (%) [9]: 24%
Population Normal (%) [9]: 90%
Population Pyknosed Nuclei (%) [9]: 33%
Population Tubulin-Different-Phenotype (%) [9]: 86%
Total Cell Count [9]: 241
Population Apoptotic (%) [10]: 69%
Population Fragmented Nuclei (%) [10]: 6%
Population Healthy Nuclei (%) [10]: 68%
Population Hoechst High Intensity Objects (%) [10]: 2%
Population Membrane Permeable-Phenotype (%) [10]: 1%
Population Mitochondria Different-Phenotype (%) [10]: 77%
Population Mitotic Cells (%) [10]: 30%
Population Normal (%) [10]: 97%
Population Pyknosed Nuclei (%) [10]: 25%
Population Tubulin-Different-Phenotype (%) [10]: 91%
Total Cell Count [10]: 327
Population Apoptotic (%) [11]: 95%
Population Fragmented Nuclei (%) [11]: 20%
Population Healthy Nuclei (%) [11]: 10%
Population Hoechst High Intensity Objects (%) [11]: 28%
Population Membrane Permeable-Phenotype (%) [11]: 5%
Population Mitochondria Different-Phenotype (%) [11]: 94%
Population Mitotic Cells (%) [11]: 4%
Population Normal (%) [11]: 71%
Population Pyknosed Nuclei (%) [11]: 68%
Population Tubulin-Different-Phenotype (%) [11]: 61%
Total Cell Count [11]: 241
Population Apoptotic (%) [12]: 98%
Population Fragmented Nuclei (%) [12]: 5%
Population Healthy Nuclei (%) [12]: 31%
Population Hoechst High Intensity Objects (%) [12]: 27%
Population Membrane Permeable-Phenotype (%) [12]: 2%
Population Mitochondria Different-Phenotype (%) [12]: 100%
Population Mitotic Cells (%) [12]: 1%
Population Normal (%) [12]: 72%
Population Pyknosed Nuclei (%) [12]: 62%
Population Tubulin-Different-Phenotype (%) [12]: 55%
Total Cell Count [12]: 148

Cc1c(Nc2ccc(S(=O)(=O)N3CCN(C)CC3)cc2F)nc2ccc(Nc3cnn(C4CC4)c3)cn2c1=O
Population Apoptotic (%) [1]: 17%
Population Fragmented Nuclei (%) [1]: 13%
Population Healthy Nuclei (%) [1]: 52%
Population Hoechst High Intensity Objects (%) [1]: 16%
Population Membrane Permeable-Phenotype (%) [1]: 15%
Population Mitochondria Different-Phenotype (%) [1]: 11%
Population Mitotic Cells (%) [1]: 82%
Population Normal (%) [1]: 83%
Population Pyknosed Nuclei (%) [1]: 33%
Population Tubulin-Different-Phenotype (%) [1]: 47%
Total Cell Count [1]: 566
Population Apoptotic (%) [2]: 11%
Population Fragmented Nuclei (%) [2]: 3%
Population Healthy Nuclei (%) [2]: 83%
Population Hoechst High Intensity Objects (%) [2]: 3%
Population Membrane Permeable-Phenotype (%) [2]: 14%
Population Mitochondria Different-Phenotype (%) [2]: 29%
Population Mitotic Cells (%) [2]: 88%
Population Normal (%) [2]: 96%
Population Pyknosed Nuclei (%) [2]: 12%
Population Tubulin-Different-Phenotype (%) [2]: 73%
Total Cell Count [2]: 888
Population Apoptotic (%) [3]: 17%
Population Fragmented Nuclei (%) [3]: 11%
Population Healthy Nuclei (%) [3]: 73%
Population Hoechst High Intensity Objects (%) [3]: 8%
Population Membrane Permeable-Phenotype (%) [3]: 4%
Population Mitochondria Different-Phenotype (%) [3]: 4%
Population Mitotic Cells (%) [3]: 82%
Population Normal (%) [3]: 91%
Population Pyknosed Nuclei (%) [3]: 15%
Population Tubulin-Different-Phenotype (%) [3]: 4%
Total Cell Count [3]: 791
Population Apoptotic (%) [4]: 4%
Population Fragmented Nuclei (%) [4]: 6%
Population Healthy Nuclei (%) [4]: 89%
Population Hoechst High Intensity Objects (%) [4]: 2%
Population Membrane Permeable-Phenotype (%) [4]: 2%
Population Mitochondria Different-Phenotype (%) [4]: 10%
Population Mitotic Cells (%) [4]: 95%
Population Normal (%) [4]: 97%
Population Pyknosed Nuclei (%) [4]: 4%
Population Tubulin-Different-Phenotype (%) [4]: 7%
Total Cell Count [4]: 1683
Population Apoptotic (%) [5]: 27%
Population Fragmented Nuclei (%) [5]: 16%
Population Healthy Nuclei (%) [5]: 60%
Population Hoechst High Intensity Objects (%) [5]: 11%
Population Membrane Permeable-Phenotype (%) [5]: 21%
Population Mitochondria Different-Phenotype (%) [5]: 9%
Population Mitotic Cells (%) [5]: 72%
Population Normal (%) [5]: 88%
Population Pyknosed Nuclei (%) [5]: 23%
Population Tubulin-Different-Phenotype (%) [5]: 65%
Total Cell Count [5]: 536
Population Apoptotic (%) [6]: 12%
Population Fragmented Nuclei (%) [6]: 6%
Population Healthy Nuclei (%) [6]: 85%
Population Hoechst High Intensity Objects (%) [6]: 5%
Population Mitochondria Different-Phenotype (%) [6]: 16%
Population Mitotic Cells (%) [6]: 87%
Population Normal (%) [6]: 94%
Population Pyknosed Nuclei (%) [6]: 7%
Population Tubulin-Different-Phenotype (%) [6]: 83%
Total Cell Count [6]: 1100
Population Apoptotic (%) [7]: 16%
Population Fragmented Nuclei (%) [7]: 8%
Population Healthy Nuclei (%) [7]: 85%
Population Hoechst High Intensity Objects (%) [7]: 4%
Population Membrane Permeable-Phenotype (%) [7]: 9%
Population Mitochondria Different-Phenotype (%) [7]: 3%
Population Mitotic Cells (%) [7]: 83%
Population Normal (%) [7]: 95%
Population Pyknosed Nuclei (%) [7]: 6%
Population Tubulin-Different-Phenotype (%) [7]: 8%
Total Cell Count [7]: 922
Population Apoptotic (%) [8]: 0%
Population Fragmented Nuclei (%) [8]: 18%
Population Healthy Nuclei (%) [8]: 79%
Population Hoechst High Intensity Objects (%) [8]: 3%
Population Membrane Permeable-Phenotype (%) [8]: 7%
Population Mitochondria Different-Phenotype (%) [8]: 2%
Population Mitotic Cells (%) [8]: 100%
Population Normal (%) [8]: 96%
Population Pyknosed Nuclei (%) [8]: 2%
Population Tubulin-Different-Phenotype (%) [8]: 10%
Total Cell Count [8]: 2721

Source: ChEMBL document CHEMBL4689842, “EUbOPEN Chemogenomics Library wave 1” (2021)
